From PMC5402713 (Pain, 2017)

Tests used:
[1] = target: T1, mouse TRPM3α2 (Mus musculus, UniProt J9SQF3); type: cell-based; settings: for TRPM3 inhibition relative to mefenamic acid: primary screen, data not shown; for Hill coefficient of TRPM3 inhibition: Fluo-4-loaded HEKmTRPM3 cells, PregS-induced Ca2+ signal
[2] = cited from earlier work
[3] = target: human TRPM8 (Homo sapiens, UniProt Q7Z2W7); experiment: Selectivity Ca2+ assay in HEKhTRPM8 cells, menthol-stimulated; type: cell-based; settings: menthol 300 μM, drug up to 50 μM
human TRPM8, sequence (Q7Z2W7 whole entry): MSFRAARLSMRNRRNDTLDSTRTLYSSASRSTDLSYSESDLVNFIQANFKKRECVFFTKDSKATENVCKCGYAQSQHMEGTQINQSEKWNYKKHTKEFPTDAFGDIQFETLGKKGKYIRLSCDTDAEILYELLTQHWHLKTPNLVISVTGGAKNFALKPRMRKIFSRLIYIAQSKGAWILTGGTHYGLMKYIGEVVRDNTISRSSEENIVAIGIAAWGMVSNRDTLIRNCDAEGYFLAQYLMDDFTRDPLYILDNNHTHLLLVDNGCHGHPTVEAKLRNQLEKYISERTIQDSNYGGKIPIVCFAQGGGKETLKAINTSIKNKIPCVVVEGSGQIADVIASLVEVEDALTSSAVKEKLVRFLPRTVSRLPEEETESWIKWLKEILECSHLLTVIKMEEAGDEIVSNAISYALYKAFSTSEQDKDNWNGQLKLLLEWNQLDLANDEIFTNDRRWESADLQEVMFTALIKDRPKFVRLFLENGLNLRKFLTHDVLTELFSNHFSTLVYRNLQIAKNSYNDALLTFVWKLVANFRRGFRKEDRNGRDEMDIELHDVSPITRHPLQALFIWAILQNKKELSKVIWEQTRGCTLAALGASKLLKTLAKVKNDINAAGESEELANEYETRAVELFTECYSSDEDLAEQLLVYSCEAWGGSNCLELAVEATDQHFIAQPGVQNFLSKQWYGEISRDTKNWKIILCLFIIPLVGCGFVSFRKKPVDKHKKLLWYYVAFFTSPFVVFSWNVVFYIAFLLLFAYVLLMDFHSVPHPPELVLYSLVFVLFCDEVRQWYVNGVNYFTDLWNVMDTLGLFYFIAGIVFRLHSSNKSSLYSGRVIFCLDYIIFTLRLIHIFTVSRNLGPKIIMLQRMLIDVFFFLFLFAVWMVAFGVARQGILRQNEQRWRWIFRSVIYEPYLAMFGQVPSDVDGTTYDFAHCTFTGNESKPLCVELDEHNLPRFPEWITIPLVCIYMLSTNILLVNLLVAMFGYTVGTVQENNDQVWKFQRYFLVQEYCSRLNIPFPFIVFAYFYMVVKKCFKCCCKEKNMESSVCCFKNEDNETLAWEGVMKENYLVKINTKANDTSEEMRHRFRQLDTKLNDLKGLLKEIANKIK
Procedure, shortened: (§1)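 Stable HEK293 lines expressing human TRPA1, rat TRPV1 or human TRPM8 were loaded in suspension with Fluo-4/AM (4 μM, 30 min, 37°C) and resuspended in HEPES-buffered saline, pH 7.4. Cells were pre-exposed to test compound in 384-well plates. After baseline reading, cells were stimulated with 30 μM AITC (TRPA1), 2 μM capsaicin (TRPV1) or 300 μM menthol (TRPM8). Background-corrected fluorescence was normalized to initial intensity (F/F₀).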

[4] = target: human ankyrin-like TRPA1 (Homo sapiens, UniProt O75762); experiment: Selectivity Ca2+ assay in HEKhTRPA1 cells, AITC-stimulated; type: cell-based; settings: AITC 30 μM; for Inhibition of AITC-induced TRPA1 activation: drug up to 50 μM
human ankyrin-like TRPA1, sequence (O75762 whole entry): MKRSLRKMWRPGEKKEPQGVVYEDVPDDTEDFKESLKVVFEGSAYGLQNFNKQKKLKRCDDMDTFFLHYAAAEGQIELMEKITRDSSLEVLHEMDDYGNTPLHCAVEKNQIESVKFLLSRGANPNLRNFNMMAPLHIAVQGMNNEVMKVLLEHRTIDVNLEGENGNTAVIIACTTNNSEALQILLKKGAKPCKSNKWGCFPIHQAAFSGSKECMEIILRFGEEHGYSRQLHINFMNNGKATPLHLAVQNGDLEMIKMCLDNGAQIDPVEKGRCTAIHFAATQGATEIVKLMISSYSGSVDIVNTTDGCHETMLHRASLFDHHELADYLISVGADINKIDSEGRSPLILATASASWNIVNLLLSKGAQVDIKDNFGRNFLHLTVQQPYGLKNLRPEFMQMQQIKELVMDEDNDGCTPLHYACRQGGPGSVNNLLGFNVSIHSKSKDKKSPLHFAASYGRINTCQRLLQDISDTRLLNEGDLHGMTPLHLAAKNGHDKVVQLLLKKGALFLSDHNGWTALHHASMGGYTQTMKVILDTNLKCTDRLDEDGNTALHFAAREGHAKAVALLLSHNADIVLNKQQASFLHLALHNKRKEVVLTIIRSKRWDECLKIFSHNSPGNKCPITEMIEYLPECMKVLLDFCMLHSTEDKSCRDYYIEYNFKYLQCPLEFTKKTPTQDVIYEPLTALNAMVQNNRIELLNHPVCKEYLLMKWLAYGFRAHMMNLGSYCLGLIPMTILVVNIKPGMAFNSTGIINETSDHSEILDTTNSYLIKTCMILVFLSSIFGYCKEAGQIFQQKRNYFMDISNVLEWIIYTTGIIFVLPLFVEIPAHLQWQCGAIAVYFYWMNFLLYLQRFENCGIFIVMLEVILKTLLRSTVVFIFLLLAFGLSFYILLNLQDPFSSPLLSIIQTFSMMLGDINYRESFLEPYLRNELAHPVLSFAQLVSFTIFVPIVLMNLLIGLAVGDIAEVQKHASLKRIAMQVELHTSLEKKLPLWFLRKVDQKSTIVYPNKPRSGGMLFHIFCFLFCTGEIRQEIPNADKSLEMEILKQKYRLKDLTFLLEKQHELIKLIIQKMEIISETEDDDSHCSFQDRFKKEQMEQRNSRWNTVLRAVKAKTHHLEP
Procedure, shortened: as §1

[5] = target: human TRPM2 (Homo sapiens, UniProt O94759); experiment: H2O2-induced [Ca2+]i signals in HEK cells expressing human TRPM2; type: cell-based; settings: diclofenac at concentrations above 1 μM, data not shown
[6] = target: T1, mouse TRPM3α2; experiment: Whole-cell patch-clamp of TRPM3 currents in HEKmTRPM3 cells; type: cell-based
[7] = system: TRPA1; settings: read-out: EC50 of TRPA1 activation; cited from earlier work
[8] = physiological pH, no reference given; cited from earlier work
[9] = target: rat TRPV1 (Rattus norvegicus, UniProt O35433); experiment: Selectivity Ca2+ assay in HEKrTRPV1 cells, capsaicin-stimulated; type: cell-based; settings: capsaicin 2 μM, drug up to 50 μM
rat TRPV1, sequence (O35433 whole entry): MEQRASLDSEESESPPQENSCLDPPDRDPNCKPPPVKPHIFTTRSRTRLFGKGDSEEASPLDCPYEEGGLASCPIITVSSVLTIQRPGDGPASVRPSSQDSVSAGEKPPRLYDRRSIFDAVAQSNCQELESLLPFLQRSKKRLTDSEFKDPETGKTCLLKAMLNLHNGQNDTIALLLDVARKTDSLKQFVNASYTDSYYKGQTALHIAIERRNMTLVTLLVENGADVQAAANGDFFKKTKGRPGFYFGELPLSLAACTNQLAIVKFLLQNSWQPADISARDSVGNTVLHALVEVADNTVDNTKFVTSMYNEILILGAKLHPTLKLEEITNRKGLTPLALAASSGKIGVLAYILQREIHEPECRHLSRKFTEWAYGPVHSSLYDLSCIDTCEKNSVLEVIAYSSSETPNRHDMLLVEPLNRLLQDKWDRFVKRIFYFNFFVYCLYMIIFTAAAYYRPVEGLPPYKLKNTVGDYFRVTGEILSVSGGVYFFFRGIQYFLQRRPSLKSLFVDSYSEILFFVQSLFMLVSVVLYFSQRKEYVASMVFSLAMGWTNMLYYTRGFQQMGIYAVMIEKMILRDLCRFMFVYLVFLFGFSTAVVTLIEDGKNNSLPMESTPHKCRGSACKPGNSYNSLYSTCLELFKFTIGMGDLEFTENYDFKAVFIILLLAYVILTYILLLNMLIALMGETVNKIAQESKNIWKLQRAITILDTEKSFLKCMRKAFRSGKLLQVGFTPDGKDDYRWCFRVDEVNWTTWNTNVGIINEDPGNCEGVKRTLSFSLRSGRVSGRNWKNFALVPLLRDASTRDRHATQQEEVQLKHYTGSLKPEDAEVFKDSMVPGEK
Procedure, shortened: as §1

[10] = system: C57BL/6J mice; experiment: CFA-induced inflammatory thermal hyperalgesia, hot plate; type: in vivo, mouse; settings: primidone 1 mg·kg^−1 i.p., 24 hours after CFA
[11] = system: C57BL/6J mice; experiment: Pregnenolone sulfate-induced chemical pain in mice; type: in vivo, mouse; settings: for Nociception as duration per single response, compared with controls: data not shown
Procedure, shortened: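 Mice received i.p. test compound (0.5, 2, 10 mg·kg⁻¹, suspended in 0.5% Tween 20) or vehicle. After 20 min, 5 nmol PregS (in sterile water, 10 μL total) was injected into the right hind paw. Over 180 s, observers recorded latency to the first response, number of responses and total duration of licking, lifting and shaking. n = 8 each; mean ± SEM; one-way ANOVA.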

[12] = system: C57BL/6J mice; experiment: Exploratory motor activity; type: in vivo, mouse; settings: primidone 10 mg·kg^−1 i.p., after 120 minutes
Procedure, shortened: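 Male C57BL/6J mice, 10–12 weeks old. Test compound was suspended in 0.5% Tween 20, which also served as vehicle control, and given i.p. Travelled distance in an opaque open-field box was video-tracked for 5 min, both immediately before the hot plate test and 120 min after dosing. n = 10 each; mean ± SEM; one-way ANOVA.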

[13] = system: C57BL/6J mice; experiment: Hot plate test; type: in vivo, mouse; settings: 52°C
Procedure, shortened: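 Male C57BL/6J mice were placed on a 52°C hot plate 20 min after i.p. test compound (0.5, 2, 10 mg·kg⁻¹ in 0.5% Tween 20) or vehicle. Latency to the first nocifensive hind-paw response was recorded, with a 45 s cutoff. Mean ± SEM; one-way ANOVA.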

[14] = system: C57BL/6J mice; experiment: Tail immersion test; type: in vivo, mouse; settings: primidone 1 mg·kg^−1 i.p., 48°C
Procedure, shortened: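 Tail immersion in male C57BL/6J mice given test compound at 1 mg·kg⁻¹ i.p. or vehicle (0.5% Tween 20). Each mouse was restrained in a 50 mL conical tube, and the distal half of the tail was dipped in water at 48.0 ± 0.5°C. Latency to vigorous tail flexion was recorded, with a 15 s cutoff. n = 10 each; mean ± SEM.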

[15] = system: rat DRG neurones; experiment: Single-cell Fura-2 [Ca2+]i measurement in isolated rat DRG neurones; type: cell-based; settings: 10 μM primidone
[16] = target: human TRPM3α2 (Homo sapiens, UniProt Q9HCF6); type: cell-based; settings: qualitative; PregS 35 μM, primidone 25 μM
Procedure, shortened: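 HEK293 cells were grown in MEM with Earle's salts, 10% FCS, 2 mM L-glutamine and penicillin/streptomycin. 1–2 days after seeding, they were transfected with 2 μg plasmid encoding human TRPM3α2 C-terminally fused to YFP and used 2 days later. For [Ca²⁺]i measurement, 35 μM PregS and 25 μM test compound were added sequentially. Nontransfected HEK293 cells served as control.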

[17] = target: T1, mouse TRPM3α2; type: cell-based; settings: 10 μM primidone, temperature 22 to 37°C, Fura-2

T1 sequence (J9SQF3 1-1709 isoform J9SQF3-12): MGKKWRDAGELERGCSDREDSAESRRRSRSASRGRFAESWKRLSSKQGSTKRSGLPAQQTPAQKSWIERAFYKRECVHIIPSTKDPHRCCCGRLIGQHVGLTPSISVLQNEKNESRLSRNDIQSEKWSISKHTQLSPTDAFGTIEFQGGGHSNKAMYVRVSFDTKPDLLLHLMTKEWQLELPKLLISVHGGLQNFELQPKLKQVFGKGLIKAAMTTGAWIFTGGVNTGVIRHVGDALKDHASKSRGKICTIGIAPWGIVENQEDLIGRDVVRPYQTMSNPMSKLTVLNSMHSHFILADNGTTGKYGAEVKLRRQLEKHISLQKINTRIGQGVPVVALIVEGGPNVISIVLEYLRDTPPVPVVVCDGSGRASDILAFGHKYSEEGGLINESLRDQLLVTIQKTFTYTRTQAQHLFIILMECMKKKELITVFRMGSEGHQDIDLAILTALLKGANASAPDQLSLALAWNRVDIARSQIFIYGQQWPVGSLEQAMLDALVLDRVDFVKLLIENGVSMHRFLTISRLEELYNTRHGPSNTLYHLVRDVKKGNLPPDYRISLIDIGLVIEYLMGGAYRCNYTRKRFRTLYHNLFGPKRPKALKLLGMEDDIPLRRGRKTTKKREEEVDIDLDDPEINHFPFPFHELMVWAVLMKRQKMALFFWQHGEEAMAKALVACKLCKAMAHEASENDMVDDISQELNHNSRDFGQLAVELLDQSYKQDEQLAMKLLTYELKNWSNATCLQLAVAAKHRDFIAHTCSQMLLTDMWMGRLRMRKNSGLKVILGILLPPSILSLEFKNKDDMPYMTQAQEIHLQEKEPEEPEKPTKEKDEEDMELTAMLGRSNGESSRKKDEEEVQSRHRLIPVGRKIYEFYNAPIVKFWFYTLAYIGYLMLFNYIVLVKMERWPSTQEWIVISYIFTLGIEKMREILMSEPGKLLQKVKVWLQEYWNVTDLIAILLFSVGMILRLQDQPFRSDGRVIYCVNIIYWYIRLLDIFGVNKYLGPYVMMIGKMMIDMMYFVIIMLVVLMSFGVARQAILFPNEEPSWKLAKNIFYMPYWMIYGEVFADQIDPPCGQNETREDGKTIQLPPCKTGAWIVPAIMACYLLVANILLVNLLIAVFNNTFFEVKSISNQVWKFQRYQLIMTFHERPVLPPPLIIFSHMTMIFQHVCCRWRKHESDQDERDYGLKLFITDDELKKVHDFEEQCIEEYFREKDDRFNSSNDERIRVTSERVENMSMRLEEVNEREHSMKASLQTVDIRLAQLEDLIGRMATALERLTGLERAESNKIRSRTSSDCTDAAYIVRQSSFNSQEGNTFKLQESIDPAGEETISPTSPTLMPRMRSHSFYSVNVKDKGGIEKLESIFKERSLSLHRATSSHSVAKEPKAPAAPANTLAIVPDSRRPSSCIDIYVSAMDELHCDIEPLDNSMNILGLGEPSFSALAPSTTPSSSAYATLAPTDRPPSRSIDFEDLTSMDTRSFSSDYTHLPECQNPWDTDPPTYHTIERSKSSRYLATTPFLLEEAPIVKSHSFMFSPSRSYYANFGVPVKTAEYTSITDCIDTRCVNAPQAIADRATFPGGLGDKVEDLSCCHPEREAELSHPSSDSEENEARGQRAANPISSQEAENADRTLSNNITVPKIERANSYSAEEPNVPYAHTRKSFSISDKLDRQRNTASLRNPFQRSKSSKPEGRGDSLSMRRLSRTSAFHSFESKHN

With `O=C(O)c1ccccc1Nc1cccc(C(F)(F)F)c1` [flufenamic acid] the “TRPM3 inhibition relative to mefenamic acid” value [1] was “less potent and poorly specific TRPM3 inhibitors”.
For `CCC1(c2ccccc2)C(=O)NC(=O)NC1=O` [phenobarbital], the “Plasma concentration of the major active metabolite during primidone therapy” value [2] is given as 15 to 40 µM.
With `O=C(O)Cc1ccccc1Nc1c(Cl)cccc1Cl` [diclofenac] the “Inhibition of menthol-induced TRPM8 activation” value [3] was “almost unaffected”, the “Attenuation of responses to AITC stimulation” value ([4]; diclofenac at concentrations higher than 50 μM) was “about 50%” and the “Inhibition of H2O2-induced [Ca2+]i signals” value [5] was “partial inhibition”. The “Hill coefficient of TRPM3 inhibition” value [1] was 1.2 ± 0.1, the “Effect on PregS-induced inward and outward currents” value ([6]; 25 μM diclofenac in bath, 35 μM PregS) was “almost completely abolished” and the “Effect of intracellularly perfused drug on PregS-induced currents” value ([6]; 25 μM diclofenac in pipette solution) was “did not prevent PregS-induced currents”. The inhibition at 5 µM ([6]; read-out: Inhibition of depolarizing inward currents) was about 70%, the EC50 [7] was 210 µM and the “Share of deprotonized, negatively charged microspecies” value [8] was over 99%.
In the case of `Cc1c(Cl)cccc1Nc1ccccc1C(=O)O` [tolfenamic acid], the “TRPM3 inhibition relative to mefenamic acid” value [1] is reported as “less potent and poorly specific TRPM3 inhibitors”.
In the case of `CNCCCC12CCC(c3ccccc31)c1ccccc12` [maprotiline], the “Inhibition of menthol-induced TRPM8 activation” value [3] is reported as “no apparent inhibition”, the “Inhibition of capsaicin-induced TRPV1 activation” value [9] is reported as “no apparent inhibition” and the “Inhibition of AITC-induced TRPA1 activation” value [4] is reported as “no apparent inhibition”.
For `CCC1(c2ccccc2)C(=O)NCNC1=O` [primidone], the “Inhibition of menthol-induced TRPM8 activation” value [3] was “no apparent inhibition”, the “CFA-induced sensitization, hot plate latency” value [10] was “prevented the signs of CFA-induced sensitization” and the “Latency and total response duration to PregS-induced pain” value ([11]; primidone 0.5 mg·kg^−1 i.p., 20 minutes before PregS 5 nmol i.pl.) was “significant antinociception”. For the same compound, the “Nociception as duration per single response, compared with controls” value ([11]; primidone 0.5 mg·kg^−1 i.p.) was “significantly reduced”, the “Nociception as duration per single response, compared with controls” value ([11]; primidone 10 mg·kg^−1 i.p.) was “intensified” and the “Number of responses to PregS” value ([11]; primidone 0.5, 2 and 10 mg·kg^−1 i.p.) was “not altered”. For the same compound, the “Exploratory activity (travelled distance)” value [12] was “slight reduction of exploratory activity”, the “Response latency on the hot plate” value ([13]; primidone 10 mg·kg^−1 i.p.) was “did not differ from controls” and the “Response latency on the hot plate” value ([13]; primidone 0.5 and 2 mg·kg^−1 i.p.) was “prolonged the response latency”. The “Inhibition of capsaicin-induced TRPV1 activation” value [9] was “no apparent inhibition”, the “Inhibition of AITC-induced TRPA1 activation” value [4] was “no apparent inhibition” and the “Latency to tail withdrawal” value [14] was “prolonged the latency to tail withdrawal”. The “Inhibition of [Ca2+]i responses of capsaicin treatment” value ([15]; 2 μM capsaicin, data not shown) was “not discernibly inhibited”, the “Effect on [Ca2+]i in PregS-responsive DRG neurones” value ([15]; PregS 35 μM) was “immediate decrease in [Ca^2+]i” and the IC50 [1] was about 0.6 µM. The “Hill coefficient of TRPM3 inhibition” value [1] was 1.4 ± 0.2, the “Effect on PregS-induced responses at the human TRPM3 channel” value [16] was “confirmed the effectiveness” and the “Effect on omega pore-like currents evoked by coapplied PregS and clotrimazole” value ([6]; 10 μM primidone, 40 μM PregS and 10 μM clotrimazole) was “inhibited”. The “Effect on PregS-induced inward currents” value ([6]; 3 and 5 μM primidone, 35 μM PregS) was “almost completely abolished”, the “Potency to block TRPM3 currents” value ([6]; electrophysiological recordings) was “submicromolar potency” and the Therapeutic plasma concentrations [2] was 20 to 50 µM. For the same compound, the Plasma protein binding ([2]; no reference given) was “less than 10%”, the Relative distribution volume ([2]; no reference given) was 0.6 L/kg and the “Effect on [Ca2+]i during heat-induced TRPM3 activation” value [17] was “rapid and reversible decrease in [Ca^2+]i”.
